Reference: ChEMBL document CHEMBL5058577, “EUbOPEN Chemogenomics Library 2 (Multiplex)” (2022)

Tested on: HEK-293T
Test: Multiplex assay against HEK293T
Format: toxicity, cell-based
Settings: human
Summary of the method: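 With compound added, live cells were imaged on a CQ1 microscope at 37°C and 5% CO2; staining with Hoechst33342, BioTracker Green Microtubule Cytoskeleton Dye, MitoTracker Red and Annexin V Alexa Fluor 680 had been done at seeding. The CellPathfinder machine-learning gating scheme split cells into Hoechst high-intensity objects or normal cells, normal cells into healthy, pyknosed or fragmented nuclei, and pyknosed cells into mitotic or apoptotic. The tubulin, mitochondrial-mass and membrane-permeability phenotypes are per cents of healthy-nucleus cells.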

[1] = 12 h, 1 µM, compound concentration 1 uM, replicate 1
[2] = 12 h, 1 µM, compound concentration 1 uM, replicate 2
[3] = 12 h, 10 µM, compound concentration 10 uM, replicate 1
[4] = 12 h, 10 µM, compound concentration 10 uM, replicate 2
[5] = 24 h, 1 µM, compound concentration 1 uM, replicate 1
[6] = 24 h, 1 µM, compound concentration 1 uM, replicate 2
[7] = 24 h, 10 µM, compound concentration 10 uM, replicate 1
[8] = 24 h, 10 µM, compound concentration 10 uM, replicate 2
[9] = 48 h, 1 µM, compound concentration 1 uM, replicate 1
[10] = 48 h, 1 µM, compound concentration 1 uM, replicate 2
[11] = 48 h, 10 µM, compound concentration 10 uM, replicate 1
[12] = 48 h, 10 µM, compound concentration 10 uM, replicate 2

## N#Cc1cc(F)cc(-c2nc(-c3ccc(F)cn3)no2)c1
[1]
  Population Apoptotic (%): 38%
  Population Fragmented Nuclei (%): 10%
  Population Healthy Nuclei (%): 76%
  Population Hoechst High Intensity Objects (%): 5%
  Population Membrane Permeable-Phenotype (%): 0%
  Population Mitochondria Different-Phenotype (%): 41%
  Population Mitotic Cells (%): 61%
  Population Normal (%): 95%
  Population Pyknosed Nuclei (%): 12%
  Population Tubulin-Different-Phenotype (%): 25%
  Total Cell Count: 280
[2]
  Population Apoptotic (%): 64%
  Population Fragmented Nuclei (%): 6%
  Population Healthy Nuclei (%): 77%
  Population Hoechst High Intensity Objects (%): 8%
  Population Mitochondria Different-Phenotype (%): 55%
  Population Mitotic Cells (%): 36%
  Population Normal (%): 91%
  Population Pyknosed Nuclei (%): 15%
  Population Tubulin-Different-Phenotype (%): 22%
  Total Cell Count: 342
[3]
  Population Apoptotic (%): 45%
  Population Fragmented Nuclei (%): 10%
  Population Healthy Nuclei (%): 73%
  Population Hoechst High Intensity Objects (%): 4%
  Population Membrane Permeable-Phenotype (%): 0%
  Population Mitochondria Different-Phenotype (%): 51%
  Population Mitotic Cells (%): 55%
  Population Normal (%): 95%
  Population Pyknosed Nuclei (%): 16%
  Population Tubulin-Different-Phenotype (%): 29%
  Total Cell Count: 383
[4]
  Population Fragmented Nuclei (%): 8%
  Population Healthy Nuclei (%): 77%
  Population Hoechst High Intensity Objects (%): 10%
  Population Mitochondria Different-Phenotype (%): 61%
  Population Mitotic Cells (%): 54%
  Population Normal (%): 89%
  Population Pyknosed Nuclei (%): 13%
  Population Tubulin-Different-Phenotype (%): 22%
  Total Cell Count: 269
[5]
  Population Apoptotic (%): 43%
  Population Fragmented Nuclei (%): 9%
  Population Healthy Nuclei (%): 77%
  Population Hoechst High Intensity Objects (%): 6%
  Population Membrane Permeable-Phenotype (%): 0%
  Population Mitochondria Different-Phenotype (%): 19%
  Population Mitotic Cells (%): 56%
  Population Normal (%): 93%
  Population Pyknosed Nuclei (%): 12%
  Population Tubulin-Different-Phenotype (%): 12%
  Total Cell Count: 353
[6]
  Population Apoptotic (%): 48%
  Population Fragmented Nuclei (%): 7%
  Population Healthy Nuclei (%): 82%
  Population Hoechst High Intensity Objects (%): 7%
  Population Mitochondria Different-Phenotype (%): 36%
  Population Mitotic Cells (%): 51%
  Population Normal (%): 92%
  Population Pyknosed Nuclei (%): 9%
  Population Tubulin-Different-Phenotype (%): 15%
  Total Cell Count: 463
[7]
  Population Apoptotic (%): 41%
  Population Fragmented Nuclei (%): 10%
  Population Healthy Nuclei (%): 74%
  Population Hoechst High Intensity Objects (%): 4%
  Population Membrane Permeable-Phenotype (%): 0%
  Population Mitochondria Different-Phenotype (%): 34%
  Population Mitotic Cells (%): 58%
  Population Normal (%): 95%
  Population Pyknosed Nuclei (%): 14%
  Population Tubulin-Different-Phenotype (%): 18%
  Total Cell Count: 479
[8]
  Population Apoptotic (%): 39%
  Population Healthy Nuclei (%): 79%
  Population Hoechst High Intensity Objects (%): 8%
  Population Mitochondria Different-Phenotype (%): 40%
  Population Mitotic Cells (%): 60%
  Population Normal (%): 91%
  Population Pyknosed Nuclei (%): 9%
  Population Tubulin-Different-Phenotype (%): 12%
  Total Cell Count: 363
[9]
  Population Apoptotic (%): 35%
  Population Fragmented Nuclei (%): 15%
  Population Healthy Nuclei (%): 77%
  Population Hoechst High Intensity Objects (%): 1%
  Population Membrane Permeable-Phenotype (%): 1%
  Population Mitochondria Different-Phenotype (%): 16%
  Population Mitotic Cells (%): 64%
  Population Normal (%): 98%
  Population Pyknosed Nuclei (%): 6%
  Population Tubulin-Different-Phenotype (%): 11%
  Total Cell Count: 585
[10]
  Population Apoptotic (%): 27%
  Population Fragmented Nuclei (%): 11%
  Population Healthy Nuclei (%): 81%
  Population Hoechst High Intensity Objects (%): 0%
  Population Mitochondria Different-Phenotype (%): 18%
  Population Mitotic Cells (%): 72%
  Population Normal (%): 99%
  Population Tubulin-Different-Phenotype (%): 10%
  Total Cell Count: 715
[11]
  Population Apoptotic (%): 39%
  Population Fragmented Nuclei (%): 16%
  Population Healthy Nuclei (%): 75%
  Population Hoechst High Intensity Objects (%): 1%
  Population Membrane Permeable-Phenotype (%): 1%
  Population Mitochondria Different-Phenotype (%): 18%
  Population Mitotic Cells (%): 60%
  Population Normal (%): 98%
  Population Pyknosed Nuclei (%): 8%
  Population Tubulin-Different-Phenotype (%): 9%
  Total Cell Count: 643
[12]
  Population Apoptotic (%): 48%
  Population Healthy Nuclei (%): 77%
  Population Hoechst High Intensity Objects (%): 4%
  Population Mitochondria Different-Phenotype (%): 22%
  Population Mitotic Cells (%): 51%
  Population Normal (%): 95%
  Population Pyknosed Nuclei (%): 5%
  Population Tubulin-Different-Phenotype (%): 11%
  Total Cell Count: 501
